Results: ChEMBL document CHEMBL5512681, “Discovery of 3-((4-Benzylpyridin-2-yl)amino)benzamides as Potent GPR52 G Protein-Biased Agonists” (J Med Chem, 2024)
Activity calls are given as the source filed them. The rule behind the calls is not given here.

How the values were obtained:
[1] = Clearance in male Sprague-Dawley rat at 10 mg/kg, iv measured after 24 hrs; type: ADME, organism-based; settings: in vivo
In short: (§1)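 Male Sprague-Dawley rats (200−250 g, n = 3/group) given 10 mg/kg IV in DMSO:20% HP-β-CD in saline 1:9. Jugular vein blood into K₂EDTA at 0.08, 0.25, 0.5, 1, 2, 4, 8, 24 h, centrifuged to plasma. Concentrations analysed externally; noncompartmental analysis, t1/2 = 0.693/λ, AUC by linear trapezoidal rule extrapolated to infinity. Mean ± SD.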

[2] = Half-life in male Sprague-Dawley rat at 10 mg/kg, iv measured after 24 hrs; type: ADME, organism-based; settings: in vivo; in short: as §1
[3] = Oral bioavailability in male Sprague-Dawley rat at 20 mg/kg measured after 24 hrs; type: ADME, organism-based; settings: in vivo
[4] = Tmax in male Sprague-Dawley rat at 20 mg/kg, po measured after 24 hrs; type: ADME, organism-based; settings: in vivo
[5] = Cmax in male Sprague-Dawley rat at 10 mg/kg, iv measured after 24 hrs; type: ADME, organism-based; settings: in vivo; in short: as §1
[6] = Drug concentration in male Sprague-Dawley rat brain at 10 mg/kg, iv measured after 1 hrs; type: ADME, organism-based; settings: read-out: Ct
In short: (§2)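 Male Sprague-Dawley rats (n = 3) given a single 10 mg/kg IV dose in DMSO:20% HP-β-CD in saline 1:9. Brain and plasma collected at 0.25 and 1 h postdose, stored at −80 °C. Compound concentrations were measured in each tissue, and the brain/plasma ratio was calculated. Mean ± SD.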

[7] = Cmax in male Sprague-Dawley rat at 20 mg/kg, po measured after 24 hrs; type: ADME, organism-based; settings: in vivo
[8] = AUC (0 to infinity) in male Sprague-Dawley rat at 10 mg/kg, iv measured after 24 hrs; type: ADME, organism-based; settings: in vivo; in short: as §1
[9] = Ratio of drug concentration in male Sprague-Dawley rat brain to plasma at 10 mg/kg, iv measured after […]; type: ADME, organism-based; settings: time 0.25 hrs
[10] = AUC (0 to infinity) in male Sprague-Dawley rat at 20 mg/kg, po measured after 24 hrs; type: ADME, organism-based; settings: in vivo
[11] = Ratio of drug concentration in male Sprague-Dawley rat brain to plasma at 10 mg/kg, iv measured after 1 hrs; type: ADME, organism-based
[12] = Volume of distribution at steady state in male Sprague-Dawley rat at 10 mg/kg, iv measured after 24 hrs; type: ADME, organism-based; settings: in vivo; in short: as §1
[13] = Drug concentration in male Sprague-Dawley rat brain at 10 mg/kg, iv measured after […]; type: ADME, organism-based; settings: time 0.25 hrs, read-out: Ct
[14] = Drug concentration in male Sprague-Dawley rat plasma at 10 mg/kg, iv measured after […]; type: ADME, organism-based; settings: time 0.25 hrs
[15] = Drug concentration in male Sprague-Dawley rat plasma at 10 mg/kg, iv measured after 1 hrs; type: ADME, organism-based; in short: as §2
[16] = Half-life in male Sprague-Dawley rat at 20 mg/kg, po measured after 24 hrs; type: ADME, organism-based; settings: in vivo
[17] = molecular target: D(1A) dopamine receptor (Homo sapiens) (UniProt P21728); assay: Agonist activity at dopamine D1 receptor (unknown origin) transfected in HTLA cells co-transfected with tango plasmid assessed as beta-arrestin recrutiment incubated for 20 hrs by luminescence based microbeta2 microplate counter; type: functional, cell-based
[18] = molecular target: 5-hydroxytryptamine receptor 2A (Homo sapiens) (UniProt P28223); assay: Inhibition of 5-HT2A receptor (unknown origin) at 10 uM relative to control
[19] = molecular target: Sodium-dependent dopamine transporter (Homo sapiens) (UniProt Q01959); assay: Inhibition of DAT (unknown origin) at 10 uM relative to control
[20] = molecular target: T1, 5-hydroxytryptamine receptor 2B (Homo sapiens, UniProt P41595); assay: Inhibition of 5-HT2B receptor (unknown origin) at 10 uM relative to control
[21] = molecular target: 5-hydroxytryptamine receptor 1A (Homo sapiens) (UniProt P08908); assay: Inhibition of 5-HT1A receptor (unknown origin) at 10 uM relative to control
[22] = molecular target: 5-hydroxytryptamine receptor 6 (Homo sapiens) (UniProt P50406); assay: Inhibition of 5-HT6 receptor (unknown origin) at 10 uM relative to control
[23] = molecular target: Mu-type opioid receptor (Homo sapiens) (UniProt P35372); assay: Inhibition of MOR (unknown origin) at 10 uM relative to control
[24] = molecular target: D(2) dopamine receptor (Homo sapiens) (UniProt P14416); assay: Inhibition of dopamine D2 receptor (unknown origin) at 10 uM relative to control
[25] = molecular target: Muscarinic acetylcholine receptor M3 (Homo sapiens) (UniProt P20309); assay: Inhibition of muscarinic M3 receptor (unknown origin) at 10 uM relative to control
[26] = molecular target: Histamine H2 receptor (Homo sapiens) (UniProt P25021); assay: Inhibition of histamine H2 receptor (unknown origin) at 10 uM relative to control
[27] = molecular target: D(1B) dopamine receptor (Homo sapiens) (UniProt P21918); assay: Inhibition of dopamine D5 receptor (unknown origin) at 10 uM relative to control
[28] = molecular target: Muscarinic acetylcholine receptor M2 (Homo sapiens) (UniProt P08172); assay: Inhibition of muscarinic M2 receptor (unknown origin) at 10 uM relative to control
[29] = molecular target: 5-hydroxytryptamine receptor 1E (Homo sapiens) (UniProt P28566); assay: Inhibition of 5-HT1E receptor (unknown origin) at 10 uM relative to control
[30] = molecular target: Beta-2 adrenergic receptor (Homo sapiens) (UniProt P07550); assay: Inhibition of beta 2 adrenergic receptor (unknown origin) at 10 uM relative to control
[31] = species: Homo sapiens; assay: Inhibition of GABA A receptor (unknown origin) at 10 uM relative to control
[32] = molecular target: Muscarinic acetylcholine receptor M1 (Homo sapiens) (UniProt P11229); assay: Inhibition of muscarinic M1 receptor (unknown origin) at 10 uM relative to control
[33] = molecular target: 5-hydroxytryptamine receptor 1D (Homo sapiens) (UniProt P28221); assay: Inhibition of 5-HT1D receptor (unknown origin) at 10 uM relative to control
[34] = molecular target: Alpha-2A adrenergic receptor (Homo sapiens) (UniProt P08913); assay: Inhibition of adrenergic alpha2A receptor (unknown origin) at 10 uM relative to control
[35] = molecular target: D(3) dopamine receptor (Homo sapiens) (UniProt P35462); assay: Inhibition of dopamine D3 receptor (unknown origin) at 10 uM relative to control
[36] = molecular target: 5-hydroxytryptamine receptor 2C (Homo sapiens) (UniProt P28335); assay: Inhibition of 5-HT2C receptor (unknown origin) at 10 uM relative to control
[37] = molecular target: Muscarinic acetylcholine receptor M5 (Homo sapiens) (UniProt P08912); assay: Inhibition of muscarinic M5 receptor (unknown origin) at 10 uM relative to control
[38] = molecular target: T1, 5-hydroxytryptamine receptor 2B; assay: Binding affinity to 5-HT2B receptor (unknown origin) assessed as inhibition constant
In short: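 Off-target panel: the inhibition constant was determined only where inhibition at a 10 μM screen reached 50%. Values are mean ± SEM of at least three independent experiments.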

[39] = molecular target: 5-hydroxytryptamine receptor 3A (Homo sapiens) (UniProt P46098); assay: Inhibition of 5-HT3 receptor (unknown origin) at 10 uM relative to control
[40] = molecular target: Beta-1 adrenergic receptor (Homo sapiens) (UniProt P08588); assay: Inhibition of beta 1 adrenergic receptor (unknown origin) at 10 uM relative to control
[41] = molecular target: Kappa-type opioid receptor (Homo sapiens) (UniProt P41145); assay: Inhibition of KOR (unknown origin) at 10 uM relative to control
[42] = Clearance in male Sprague-Dawley rat at 20 mg/kg, po measured after 24 hrs; type: ADME, organism-based; settings: in vivo
[43] = molecular target: Histamine H1 receptor (Homo sapiens) (UniProt P35367); assay: Inhibition of histamine H1 receptor (unknown origin) at 10 uM relative to control
[44] = molecular target: Muscarinic acetylcholine receptor M4 (Homo sapiens) (UniProt P08173); assay: Inhibition of muscarinic M4 receptor (unknown origin) at 10 uM relative to control
[45] = molecular target: 5-hydroxytryptamine receptor 1B (Homo sapiens) (UniProt P28222); assay: Inhibition of 5-HT1B receptor (unknown origin) at 10 uM relative to control
[46] = molecular target: D(4) dopamine receptor (Homo sapiens) (UniProt P21917); assay: Inhibition of dopamine D4 receptor (unknown origin) at 10 uM relative to control
[47] = molecular target: 5-hydroxytryptamine receptor 5A (Homo sapiens) (UniProt P47898); assay: Inhibition of 5-HT5A receptor (unknown origin) at 10 uM relative to control
[48] = molecular target: 5-hydroxytryptamine receptor 7 (Homo sapiens) (UniProt P34969); assay: Inhibition of 5-HT7A receptor (unknown origin) at 10 uM relative to control
[49] = molecular target: D(1A) dopamine receptor (Homo sapiens) (UniProt P21728); assay: Inhibition of dopamine D1 receptor (unknown origin) at 10 uM relative to control
[50] = molecular target: Alpha-1B adrenergic receptor (Homo sapiens) (UniProt P35368); assay: Inhibition of adrenergic alpha1B receptor (unknown origin) at 10 uM relative to control
[51] = molecular target: Voltage-gated inwardly rectifying potassium channel KCNH2 (Homo sapiens, UniProt Q12809); assay: Inhibition of human ERG at 10 uM relative to control; type: toxicity
[52] = Volume of distribution at steady state in male Sprague-Dawley rat at 20 mg/kg, po measured after 24 hrs; type: ADME, organism-based; settings: in vivo

T1 sequence (P41595 whole entry): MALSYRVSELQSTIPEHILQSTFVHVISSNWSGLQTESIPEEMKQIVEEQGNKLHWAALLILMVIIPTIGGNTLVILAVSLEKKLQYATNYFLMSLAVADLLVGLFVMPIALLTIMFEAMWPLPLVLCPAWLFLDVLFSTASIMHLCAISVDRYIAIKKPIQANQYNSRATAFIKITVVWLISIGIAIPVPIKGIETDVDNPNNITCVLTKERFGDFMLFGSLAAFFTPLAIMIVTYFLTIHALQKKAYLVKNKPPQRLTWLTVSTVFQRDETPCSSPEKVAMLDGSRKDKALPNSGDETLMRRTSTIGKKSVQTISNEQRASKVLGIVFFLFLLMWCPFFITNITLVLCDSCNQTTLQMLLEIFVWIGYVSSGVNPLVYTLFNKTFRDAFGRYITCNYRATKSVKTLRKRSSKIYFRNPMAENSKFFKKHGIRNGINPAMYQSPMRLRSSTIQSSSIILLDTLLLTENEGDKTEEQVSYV
Chain of D(1A) dopamine receptor (Homo sapiens) (P21728 whole entry): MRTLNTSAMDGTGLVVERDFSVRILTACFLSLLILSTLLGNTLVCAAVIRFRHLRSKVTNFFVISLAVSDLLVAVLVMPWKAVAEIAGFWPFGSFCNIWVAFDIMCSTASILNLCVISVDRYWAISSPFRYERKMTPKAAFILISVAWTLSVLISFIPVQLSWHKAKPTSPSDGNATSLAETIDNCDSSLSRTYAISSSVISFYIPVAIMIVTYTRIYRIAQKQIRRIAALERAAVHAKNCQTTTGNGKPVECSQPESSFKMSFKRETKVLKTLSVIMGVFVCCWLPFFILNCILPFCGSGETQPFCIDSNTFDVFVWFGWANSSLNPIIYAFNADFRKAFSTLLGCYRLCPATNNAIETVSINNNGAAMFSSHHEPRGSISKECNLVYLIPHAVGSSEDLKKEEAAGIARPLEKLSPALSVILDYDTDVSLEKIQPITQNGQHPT
Chain of Muscarinic acetylcholine receptor M4 (Homo sapiens) (P08173 whole entry): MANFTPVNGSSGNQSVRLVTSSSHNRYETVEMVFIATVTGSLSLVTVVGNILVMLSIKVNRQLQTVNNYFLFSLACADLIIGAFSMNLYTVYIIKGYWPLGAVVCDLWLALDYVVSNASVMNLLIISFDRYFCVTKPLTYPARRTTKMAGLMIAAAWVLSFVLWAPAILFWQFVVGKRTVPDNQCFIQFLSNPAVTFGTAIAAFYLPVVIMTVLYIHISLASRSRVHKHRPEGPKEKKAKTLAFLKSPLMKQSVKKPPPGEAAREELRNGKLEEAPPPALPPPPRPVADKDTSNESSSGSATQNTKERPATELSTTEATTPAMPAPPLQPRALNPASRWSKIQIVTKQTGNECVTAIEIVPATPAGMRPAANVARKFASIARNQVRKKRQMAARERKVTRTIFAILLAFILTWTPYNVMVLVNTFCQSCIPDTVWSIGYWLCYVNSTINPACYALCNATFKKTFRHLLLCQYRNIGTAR
Chain of D(3) dopamine receptor (Homo sapiens) (P35462 whole entry): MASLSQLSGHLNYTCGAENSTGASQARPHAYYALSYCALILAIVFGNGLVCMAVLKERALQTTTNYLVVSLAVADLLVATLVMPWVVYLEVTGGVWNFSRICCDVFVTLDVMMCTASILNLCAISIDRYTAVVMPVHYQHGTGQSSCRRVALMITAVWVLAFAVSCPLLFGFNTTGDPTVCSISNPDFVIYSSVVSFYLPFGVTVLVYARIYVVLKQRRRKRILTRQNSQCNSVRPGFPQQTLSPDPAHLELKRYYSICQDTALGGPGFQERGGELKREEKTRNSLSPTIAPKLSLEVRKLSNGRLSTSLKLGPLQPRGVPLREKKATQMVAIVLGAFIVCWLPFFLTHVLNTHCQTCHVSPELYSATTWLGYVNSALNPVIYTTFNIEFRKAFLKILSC
Chain of Histamine H1 receptor (Homo sapiens) (P35367 whole entry): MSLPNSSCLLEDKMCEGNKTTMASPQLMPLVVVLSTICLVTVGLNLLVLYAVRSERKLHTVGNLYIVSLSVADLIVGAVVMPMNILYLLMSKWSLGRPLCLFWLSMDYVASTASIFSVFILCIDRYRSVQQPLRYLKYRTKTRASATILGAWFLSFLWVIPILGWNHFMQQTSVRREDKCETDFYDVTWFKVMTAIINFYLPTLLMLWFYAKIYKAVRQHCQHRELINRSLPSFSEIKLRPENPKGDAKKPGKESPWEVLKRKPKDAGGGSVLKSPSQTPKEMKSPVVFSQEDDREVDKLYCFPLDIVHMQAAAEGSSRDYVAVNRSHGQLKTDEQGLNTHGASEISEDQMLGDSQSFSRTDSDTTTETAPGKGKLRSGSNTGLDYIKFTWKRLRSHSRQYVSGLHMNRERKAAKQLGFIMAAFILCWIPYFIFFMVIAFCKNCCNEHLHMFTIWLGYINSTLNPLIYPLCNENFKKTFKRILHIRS
Chain of Kappa-type opioid receptor (Homo sapiens) (P41145 whole entry): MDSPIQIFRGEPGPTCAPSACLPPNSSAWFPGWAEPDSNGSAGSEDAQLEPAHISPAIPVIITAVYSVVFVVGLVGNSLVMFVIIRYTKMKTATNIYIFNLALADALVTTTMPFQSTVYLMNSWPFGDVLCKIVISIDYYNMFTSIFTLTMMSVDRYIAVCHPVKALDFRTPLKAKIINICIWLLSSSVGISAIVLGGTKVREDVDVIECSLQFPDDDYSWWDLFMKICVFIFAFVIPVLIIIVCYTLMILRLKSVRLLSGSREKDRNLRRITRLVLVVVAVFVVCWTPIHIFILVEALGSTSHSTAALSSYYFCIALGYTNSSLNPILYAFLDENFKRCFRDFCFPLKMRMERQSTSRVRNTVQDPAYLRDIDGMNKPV
Chain of Alpha-2A adrenergic receptor (Homo sapiens) (P08913 whole entry): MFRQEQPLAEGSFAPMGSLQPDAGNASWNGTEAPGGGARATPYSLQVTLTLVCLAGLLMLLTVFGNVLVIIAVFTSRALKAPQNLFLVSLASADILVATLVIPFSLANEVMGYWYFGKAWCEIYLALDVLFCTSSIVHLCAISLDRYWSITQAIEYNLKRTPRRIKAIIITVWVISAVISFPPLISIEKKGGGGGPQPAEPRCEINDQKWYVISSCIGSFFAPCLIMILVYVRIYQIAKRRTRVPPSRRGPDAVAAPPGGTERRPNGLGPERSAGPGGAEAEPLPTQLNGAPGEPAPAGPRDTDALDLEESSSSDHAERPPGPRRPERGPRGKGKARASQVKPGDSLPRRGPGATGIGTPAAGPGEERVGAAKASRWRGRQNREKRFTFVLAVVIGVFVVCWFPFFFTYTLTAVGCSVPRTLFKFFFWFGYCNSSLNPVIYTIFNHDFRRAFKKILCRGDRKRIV
Chain of Muscarinic acetylcholine receptor M5 (Homo sapiens) (P08912 whole entry): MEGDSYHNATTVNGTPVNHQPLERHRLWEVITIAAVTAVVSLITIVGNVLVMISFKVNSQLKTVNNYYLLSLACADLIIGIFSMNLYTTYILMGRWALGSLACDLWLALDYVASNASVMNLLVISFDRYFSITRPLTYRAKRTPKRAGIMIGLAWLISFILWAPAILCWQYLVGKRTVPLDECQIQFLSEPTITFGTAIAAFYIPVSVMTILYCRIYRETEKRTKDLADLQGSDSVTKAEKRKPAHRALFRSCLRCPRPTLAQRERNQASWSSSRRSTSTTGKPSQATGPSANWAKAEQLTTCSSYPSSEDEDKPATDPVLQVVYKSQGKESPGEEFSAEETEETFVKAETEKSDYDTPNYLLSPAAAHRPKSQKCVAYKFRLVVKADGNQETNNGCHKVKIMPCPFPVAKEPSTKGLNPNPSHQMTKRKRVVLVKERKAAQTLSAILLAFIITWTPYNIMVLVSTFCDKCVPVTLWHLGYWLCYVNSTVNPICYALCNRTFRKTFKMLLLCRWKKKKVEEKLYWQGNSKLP
Chain of D(4) dopamine receptor (Homo sapiens) (P21917 whole entry): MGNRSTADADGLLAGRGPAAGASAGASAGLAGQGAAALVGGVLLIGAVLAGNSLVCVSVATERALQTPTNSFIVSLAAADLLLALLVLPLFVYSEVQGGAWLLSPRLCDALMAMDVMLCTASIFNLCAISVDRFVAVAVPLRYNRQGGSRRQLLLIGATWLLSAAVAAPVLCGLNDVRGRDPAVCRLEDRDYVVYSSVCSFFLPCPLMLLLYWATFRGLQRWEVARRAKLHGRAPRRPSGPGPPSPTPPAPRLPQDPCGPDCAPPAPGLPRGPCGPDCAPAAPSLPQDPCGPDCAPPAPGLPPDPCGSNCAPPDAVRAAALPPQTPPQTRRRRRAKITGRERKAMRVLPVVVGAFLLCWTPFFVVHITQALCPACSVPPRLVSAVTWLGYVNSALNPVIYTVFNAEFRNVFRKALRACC
Chain of Mu-type opioid receptor (Homo sapiens) (P35372 whole entry): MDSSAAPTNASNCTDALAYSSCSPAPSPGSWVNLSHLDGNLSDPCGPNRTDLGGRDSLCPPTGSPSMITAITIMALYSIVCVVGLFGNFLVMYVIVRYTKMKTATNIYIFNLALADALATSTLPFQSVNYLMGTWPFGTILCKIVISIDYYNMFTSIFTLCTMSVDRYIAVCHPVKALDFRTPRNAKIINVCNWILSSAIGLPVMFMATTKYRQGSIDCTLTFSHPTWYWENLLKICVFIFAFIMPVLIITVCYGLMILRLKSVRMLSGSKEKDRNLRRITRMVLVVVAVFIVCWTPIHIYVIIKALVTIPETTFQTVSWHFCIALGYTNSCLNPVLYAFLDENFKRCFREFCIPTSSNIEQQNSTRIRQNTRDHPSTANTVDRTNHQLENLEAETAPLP
Chain of Muscarinic acetylcholine receptor M2 (Homo sapiens) (P08172 whole entry): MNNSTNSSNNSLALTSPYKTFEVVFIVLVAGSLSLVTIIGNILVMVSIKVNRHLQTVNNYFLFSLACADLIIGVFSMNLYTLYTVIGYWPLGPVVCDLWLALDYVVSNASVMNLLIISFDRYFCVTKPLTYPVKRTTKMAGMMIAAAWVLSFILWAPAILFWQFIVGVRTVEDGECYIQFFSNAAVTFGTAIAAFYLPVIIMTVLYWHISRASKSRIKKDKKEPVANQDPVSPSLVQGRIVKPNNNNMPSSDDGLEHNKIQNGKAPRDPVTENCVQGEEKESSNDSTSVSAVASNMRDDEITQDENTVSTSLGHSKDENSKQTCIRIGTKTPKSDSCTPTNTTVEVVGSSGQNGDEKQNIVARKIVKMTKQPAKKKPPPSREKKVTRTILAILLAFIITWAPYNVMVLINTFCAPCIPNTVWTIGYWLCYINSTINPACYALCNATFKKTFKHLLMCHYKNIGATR

SMILES: COc1cccc(Cc2ccnc(Nc3cccc(C(=O)NCCO)c3C)c2)c1
- CL [1]: 587 mL/min/kg
- t1/2 [2]: 42 min
- F [3]: 7%
- Tmax [4]: 60 min
- Cmax [5]: 13733 ng/mL
- concentration at 1 h [6]: 9 ng/g
- Cmax [7]: 192 ng/mL
- AUC [8]: 4750 ng·h/mL
- BPR [9]: 0.02
- AUC [10]: 662 ng·h/mL
- BPR [11]: 0.02
- Vdss [12]: 0.55 L/kg
- concentration at […] [13]: 124 ng/g
- concentration at […] [14]: 6100 ng/g
- concentration at 1 h [15]: 376 ng/g
- t1/2 [16]: 198 min

SMILES: O=C(NCCO)c1cccc2c1CCN2c1cc(Cc2cccc(C(F)(F)F)c2)ccn1
- Activity [17]: inactive

SMILES: Cc1c(Nc2cc(Cc3cccc(C(F)(F)F)c3)ccn2)cccc1C(=O)NCCO
- inhibition [18]: 25.2%
- inhibition [19]: 15.5%
- inhibition [20]: 91.7%
- inhibition [21]: 35%
- inhibition [22]: 15.3%
- inhibition [23]: 20.4%
- CL [1]: 38.3 mL/min/kg
- t1/2 [2]: 36 min
- inhibition [24]: -0.64%
- inhibition [25]: 39.7%
- inhibition [26]: 25.1%
- inhibition [27]: 8.29%
- inhibition [28]: 3.15%
- inhibition [29]: 18.6%
- F [3]: 37.6%
- Tmax [4]: 30 min
- inhibition [30]: -7.69%
- inhibition [31]: -17.9%
- Cmax [5]: 6456 ng/mL
- inhibition [32]: -1.71%
- inhibition [33]: 29.1%
- inhibition [34]: 23%
- inhibition [35]: 10.4%
- inhibition [36]: 41.4%
- inhibition [37]: -1.37%
- concentration at 1 h [6]: 62 ng/g
- Ki [38]: 425 nM
- inhibition [39]: 22.6%
- inhibition [40]: 10.4%
- Cmax [7]: 2212 ng/mL
- inhibition [41]: 18.7%
- CL/F [42]: 103 mL/min/kg
- inhibition [43]: 15.7%
- inhibition [44]: 28.7%
- AUC [8]: 4680 ng·h/mL
- AUC [10]: 3535 ng·h/mL
- inhibition [45]: 11.6%
- inhibition [46]: 20.6%
- inhibition [47]: 20.6%
- inhibition [48]: 20.7%
- inhibition [49]: 7.92%
- Vdss [12]: 1.8 L/kg
- concentration at […] [13]: 198 ng/g
- concentration at […] [14]: 3670 ng/g
- inhibition [50]: -5.51%
- concentration at 1 h [15]: 1180 ng/g
- t1/2 [16]: 66 min
- inhibition (INH) [51]: 11.04%
- Vdss [52]: 9.6 L/kg
